{"source": "ChEMBL document CHEMBL6134796", "about": "“Development and Evaluation of Indole-Based Phospholipase D Inhibitors for Lung Cancer Immunotherapy” (J Med Chem, 2025)", "key": {"A549 [1]": {"test_system": "A549", "experiment": "Inhibition of PLD1 L425A mutant (unknown origin) overexpressed in human A549 cells", "type": "cell-based", "outline": "(§1)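 A549 cells transfected with wild-type PLD1, PLD1 mutants (L425A, F614A, F789A) or PLD2, then compound-treated. PLD activity measured as [3H]phosphatidylbutanol formed in the presence of 1-butanol after [3H]myristic acid labeling, expressed as % of total lipid cpm. At least three independent experiments.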"}, "A549 [2]": {"test_system": "A549", "experiment": "Inhibition of PLD1 F789A mutant (unknown origin) overexpressed in human A549 cells", "type": "cell-based", "outline": "as §1"}, "NCI-H460": {"test_system": "NCI-H460", "experiment": "Cytotoxicity against human NCI-H460 cells assessed as inhibition of cell growth incubated for 48 hrs by WST-1 assay", "type": "functional, cell-based", "conditions": "NCI-H460, 48 h", "outline": "(§2)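 WST-1 viability assay. Cells seeded at 5 × 10^3 per well and incubated 24 h at 37 °C, then exposed to drug for 48 h. Absorbance read at 450 nm, in triplicate. IC50 taken as the concentration giving 50% growth inhibition versus control.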"}, "[3]": {"experiment": "Cytotoxicity against human HCC15 cells assessed as inhibition of cell growth incubated for 48 hrs by WST-1 assay", "type": "functional, cell-based", "conditions": "HCC15, 48 h", "outline": "as §2"}, "A549 [4]": {"test_system": "A549", "experiment": "Downregulation of CD47 expression in human A549 cells by flow cytometry analysis", "type": "functional, cell-based", "outline": "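A549 cells treated with compound. Surface \"don't eat-me\" and \"eat-me\" markers measured by flow cytometry.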"}, "A549 [5]": {"test_system": "A549", "experiment": "Upregulation of CRT expression in human A549 cells by flow cytometry analysis", "type": "functional, cell-based", "outline": "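A549 cells treated with compound; surface \"eat-me\" and \"don't eat-me\" signal proteins measured by flow cytometry; at least three independent experiments, mean ± SEM.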"}, "[6]": {"test_system": "Lewis lung carcinoma cell line", "experiment": "Antitumor activity against mouse Lewis lung carcinoma cell line allografted in male C57BL/6 mouse model assessed as reduction in tumor formation at 10 mg/kg, po measured every other day for 3 weeks", "type": "functional, organism-based", "outline": "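Syngeneic model: 6-week-old male C57BL/6 mice given 3 × 10^5 LLC cells in 50 μL PBS subcutaneously in the flank. At day 7, mice were randomized to vehicle PO daily or 10 mg/kg PO every other day for 3 weeks. Caliper volume was taken every 2 days as ([…])/2, with tumor weight at end. Spleen size and weight were recorded. Ki67 and cleaved caspase-3 were scored by IHC (DAB, hematoxylin).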"}, "Mus musculus": {"test_system": "Mus musculus", "experiment": "In vivo inhibition of KRAS activation in male C57BL/6 mouse allografted with mouse Lewis lung carcinoma cell line assessed as decrease in Akt phosphorylation at 10 mg/kg, po", "type": "functional, organism-based"}, "[7]": {"biological_target": "T1, Phospholipase D1 (Mus musculus) (UniProt Q9Z280)", "T1 sequence (whole entry)": "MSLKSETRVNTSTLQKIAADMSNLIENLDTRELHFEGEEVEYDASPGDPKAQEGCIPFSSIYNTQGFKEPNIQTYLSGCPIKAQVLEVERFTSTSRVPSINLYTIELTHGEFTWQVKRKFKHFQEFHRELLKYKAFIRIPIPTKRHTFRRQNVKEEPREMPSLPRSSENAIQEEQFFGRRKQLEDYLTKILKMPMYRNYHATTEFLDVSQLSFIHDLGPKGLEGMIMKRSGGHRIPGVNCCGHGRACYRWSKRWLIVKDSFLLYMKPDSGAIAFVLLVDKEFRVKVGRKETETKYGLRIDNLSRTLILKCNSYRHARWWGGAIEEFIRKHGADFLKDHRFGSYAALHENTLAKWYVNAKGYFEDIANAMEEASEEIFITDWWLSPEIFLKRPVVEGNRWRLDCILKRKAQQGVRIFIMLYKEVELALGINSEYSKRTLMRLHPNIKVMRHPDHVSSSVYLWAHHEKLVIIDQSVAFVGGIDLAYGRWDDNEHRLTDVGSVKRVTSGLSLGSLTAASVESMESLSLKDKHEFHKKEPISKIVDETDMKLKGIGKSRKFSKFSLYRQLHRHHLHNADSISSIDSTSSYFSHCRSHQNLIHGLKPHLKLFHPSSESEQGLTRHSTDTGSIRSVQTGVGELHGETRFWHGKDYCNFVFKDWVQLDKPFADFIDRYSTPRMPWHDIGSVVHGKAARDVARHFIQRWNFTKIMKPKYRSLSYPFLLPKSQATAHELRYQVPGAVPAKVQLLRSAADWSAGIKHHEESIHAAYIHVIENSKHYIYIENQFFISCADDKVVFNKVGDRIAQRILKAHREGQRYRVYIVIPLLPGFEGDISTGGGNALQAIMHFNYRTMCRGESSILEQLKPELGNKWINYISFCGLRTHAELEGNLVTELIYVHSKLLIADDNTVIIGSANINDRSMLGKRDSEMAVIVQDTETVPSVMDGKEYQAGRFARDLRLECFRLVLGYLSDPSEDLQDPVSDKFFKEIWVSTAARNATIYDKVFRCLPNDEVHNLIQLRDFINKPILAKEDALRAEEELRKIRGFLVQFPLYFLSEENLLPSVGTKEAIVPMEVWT", "experiment": "In vivo inhibition of PLD1 in male C57BL/6 mouse allografted with mouse Lewis lung carcinoma cell line assessed as increase in CD4+ cell population at 10 mg/kg, po by immunofluorescence analysis", "type": "functional, organism-based", "outline": "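Same LLC syngeneic C57BL/6 model, 10 mg/kg PO every other day for 3 weeks. Tumor tissues were stained by immunofluorescence for CD80+ and CD163+ cells, CD8+ T cells, and CD4+/IL-17+ and Treg populations. Nuclei were counterstained with 1 μM Hoechst 33342 and imaged by confocal microscopy.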"}, "A549 [8]": {"test_system": "A549", "experiment": "Synergistic antiproliferative activity against human A549 cells assessed as reduction in cell proliferation measured up to 48 hrs in presence of gemcitabine by IncuCyte real-time imaging"}}, "note": "Active and inactive are the calls of the source. No cut-off for these calls is given here."}
{"smiles": "O=C(CCc1c[nH]c2ccccc12)Nc1cc(C(F)(F)F)cc(C(F)(F)F)c1", "values": [{"measurement": "inhibition", "setting": "A549 [1]", "result": "Active"}, {"measurement": "inhibition", "setting": "A549 [2]", "result": "inactive"}, {"measurement": "IC50", "setting": "NCI-H460", "result": 24.9, "unit": "µM"}, {"measurement": "IC50", "setting": "[3]", "result": 21.4, "unit": "µM"}, {"measurement": "Activity", "setting": "A549 [4]", "result": "Active"}, {"measurement": "Activity", "setting": "A549 [5]", "result": "Active"}, {"measurement": "Activity", "setting": "[6]", "result": "Active"}, {"measurement": "inhibition", "setting": "Mus musculus", "result": "Active"}, {"measurement": "inhibition", "setting": "[7]", "result": "Active"}, {"measurement": "Activity", "setting": "A549 [8]", "result": "Active"}]}
